Source: PubChem BioAssay
HUVEC inhibit = blocks proliferation of human endothelial cells; HUVEC proliferation, CellTiter-Glo luminescence, 72 h; stronger effect = lower value; viability, % at 10 µM (by protocol); 86,000 compounds, 1.1% hits;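 active = viability at or below 30%; inactive = viability above 30%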;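 note: 100% = median luminescence of DMSO-only cell control wells on each plate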
HCT116 bCat-KO = beta-catenin-lacking colon tumor cell growth suppression; HCT116 beta-catenin knockout viability, CellTiter-Glo, 60 h; stronger effect = lower value; viability, % at 10 µM; 140,000 compounds, 1.5% hits; AID 818;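 active = viability at or under a set limit, the compound median less 4 SD, cut at about 6% in these data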;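 note: 0% = Hyamine 1622 control at 20 µM and 100% = untreated cell control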
H69AR growth 86K = growth inhibitors of human H69AR lung tumor cells | 85,000 compounds, 6% hits | AID 598 | viability, % at 10 µM | H69AR lung tumor viability, ATP luminescence, 72 h; stronger effect = lower value;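 active = viability at or below 40%; inactive = viability above 40%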;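 note: multidrug resistant small cell line overexpressing MRP-1 efflux transporter; 100% = mean luminescence of untreated control wells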
Lung fibro prol = blocks proliferation of human lung fibroblasts. viability, % at 10 µM. 85,000 compounds, 1.1% hits. LL 47 human lung fibroblast viability, ATP luminescence; stronger effect = lower value;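 active = viability at or below 50% in the single dose screen; inactive = viability above 50%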;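 note: compound exposure lasted 72 h before the ATP readout; 100% = median luminescence of untreated cell-only wells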
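test system = LL 47 human lung fibroblasts | amount = 1,150 fibroblasts seeded per well | medium = 15% FBS in IMEM | times = overnight cell rest, 72 h compound treatment at 37 °C | measured by = CellTiter-Glo luminescence measuring cellular ATP | read-out = viability percentage against median untreated-cell control | benchmarks = cell-only wells, no compound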
HCT116 PTEN-null = growth suppressors of cells with PTEN tumor suppressor deletion; HCT116 PTEN-null viability, CellTiter-Glo, 60 h; stronger effect = lower value; viability, % at 10 µM; 140,000 compounds, 1.2% hits; AID 827;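 active = viability at or below a set limit, 4 SD under the median of all tested compounds, cut at about 3.7% in these data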;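 note: PTEN knockout HCT116 line with beta catenin targeted HCT116 as companion control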
* hit, by the source's call; . = no result given. Shown is part of a subset that was picked to be rich in hits.

SMILES	HUVEC inhibit	HCT116 bCat-KO	H69AR growth 86K	Lung fibro prol	HCT116 PTEN-null
CCC(C)Cn1c(C(C)O)nc2ccccc21 (stereo not drawn)	98	99	97	104	100
O=C(N/N=C/C(Br)=C\c1ccccc1)c1n[nH]c2c1CCC2	22*	3.9*	5.3*	51	2.2*
Cc1ccc(-c2nnc(N3CCN(C(=O)CSc4ncn[nH]4)CC3)c3ccccc23)cc1	105	41	76	2.9*	47
CCCCSc1nnc(-c2ccccc2)c2ccccc12	.	77	.	.	81
O=C(CCCc1nc(-c2ccccc2Cl)no1)NCc1cccnc1	95	107	39*	99	99
CC(C)c1ccc(N2C(=O)CC(Sc3ncn[nH]3)C2=O)cc1 (stereo not drawn)	99	100	83	104	90
O=C(O)CNC(=O)c1ccc(S(=O)(=O)N2CCOCC2)cc1	111	110	96	105	115
COc1cccc(C(=O)Nc2nc3ccccc3[nH]2)c1	68	75	32*	60	81
Cc1cccc(S(=O)(=O)NNC(=O)c2sc(C)nc2C)c1	.	92	.	.	101
Cc1ccc(C2CC(C(F)F)n3ncc(C(=O)Nc4cnn(Cc5ccccc5C)c4)c3N2)cc1 (stereo not drawn)	16*	1.8*	14*	63	2.1*
CC(C(=O)Nc1ccccc1-c1ccccc1)N1CCCCC1 (stereo not drawn)	113	76	2.6*	96	82
Cc1cccc(N2CCc3c2nc2ccc(Br)cc2c3N)c1	62	49	22*	99	40
CC(C)(C)c1ccc(-c2nnc(SCC(=O)O)n2N)cc1	97	91	88	44*	100
CC[n+]1cc(-c2ccccc2)nc(N2CCOCC2)n1	27*	75	91	99	78
COc1ccc(-c2cn3c(C)c(C(=O)N4CCc5ccccc5C4)sc3n2)cc1	64	.	22*	102	.
CC1=CC(C)(C)[N+](C)=CN1c1ccccc1	.	90	.	.	88
COc1cc2cc(Oc3ccc4ccc(=O)oc4c3)c(=O)oc2cc1O	.	82	.	.	90
C#CCn1cc(/C=N/Nc2nc3ccccc3[nH]2)c2ccccc21	.	13	.	.	7
O=C(COC(=O)c1ccc2c(c1)C(=O)N(CCc1ccccc1)C2=O)Nc1ccc(OC(F)F)cc1	.	93	.	.	98
COc1ccc(/C=C/C(=O)c2ccccc2)cc1Cn1nnc2ccccc21	.	2.9*	.	.	2.8*
CC(C)(C)C1CCC2(CC1)C(C#N)=C(SCC(=O)NC1CCCCC1)NC(=O)C2C#N (stereo not drawn)	44	72	9.6*	82	61
Cc1cccc(-c2nc(CN3CCCC(C(=O)NC4CCCCCC4)C3)c(C)o2)c1 (stereo not drawn)	35	58	40*	94	59
O=C(COc1ccccc1)N/N=C/c1ccc([N+](=O)[O-])o1	.	1.3*	.	.	1.0*
O=c1c2sc3nc(N4CCOCC4)c4c(c3c2ncn1Cc1ccco1)CCCC4	90	.	69	90	.
Cc1ccc2c(c1)nnn2C1CCN(S(=O)(=O)c2ccc(C(=O)N3C(C)CCCC3C)cc2)CC1 (stereo not drawn)	83	49	21*	99	54
SMILES	HUVEC inhibit	HCT116 bCat-KO	H69AR growth 86K	Lung fibro prol	HCT116 PTEN-null
N#CC1=C(N)Oc2cc3ccccc3cc2C1c1cccnc1 (stereo not drawn)	67	34	20*	70	30
O=C(CSc1ncc(-c2ccc(F)cc2)n1Cc1ccco1)Nc1ccc2c(c1)OCO2	63	65	25*	101	69
O=C(O)Cc1ccc(C(=O)c2ccccc2F)s1	103	87	98	102	102
Cc1cc(C)c2oc(-c3ccc(Cl)c(NC(=O)c4ccc(C#N)cc4F)c3)nc2c1	57	56	22*	20*	64
Cc1cccc(OCc2n[nH]c(=S)n2C2CCCCC2)c1	64	82	22*	84	77
CC(=O)Oc1c(S(=O)(=O)c2ccc(C)cc2)c(C)nn1C(C)(C)C	108	104	91	102	100
CC1(C)CC2CC(C)(CN2C(=O)c2cc(-c3ccccc3O)on2)C1 (stereo not drawn)	91	58	16*	85	47
CCOC(=O)C1=C(c2ccccc2)N=c2s/c(=C\c3cccc(O)c3)c(=O)n2C1c1cccs1 (stereo not drawn)	.	1.5*	.	.	1.5*
CCOC(=O)/C=C/S(=O)(=O)c1ccc(NC(C)=O)cc1	68	81	-0.2*	14*	76
CN(C)CCCN1c2ccccc2Sc2ccc(C(F)(F)F)cc21	47	11	1.5*	41*	13
O=C1c2[nH]nc(-c3ccccc3O)c2C(c2cccc(Cl)c2)N1CC1CCCO1 (stereo not drawn)	71	84	21*	91	82
O=C(Nc1ccc(Cl)cn1)c1ccc(-c2cc(Cl)ccc2Cl)o1	.	3.1*	.	.	7
O=S(=O)(c1ccccc1Cl)N1CCC(O)(c2ccc3c(c2)OCO3)CC1	98	90	.	90	89
CCOc1cc2nc(-c3ccc(OC)c(OC)c3)nc(N3CCOCC3)c2cc1OC	6.9*	31	33*	66	29
Nn1cnc2c(c1=O)C1(CCCCC1)Cc1ccccc1-2	.	84	.	.	89
Cn1nc(-c2ccc(Cl)cc2)nc2c(=O)n(C)c(=O)nc1-2	3.6*	80	0.7*	32*	86
CCCc1nc2ccccc2c(C(=O)OCC(=O)NCc2ccco2)c1CC	90	88	71	94	106
Cc1cccc(C)c1NS(=O)(=O)c1ccc2c(c1)C(=O)c1ccccc1C2=O	.	83	.	.	87
CCOc1nc(Nc2ccc(-c3nc4ccccc4o3)cc2)nc(N2CCOCC2)n1	73	.	64	102	.
Cc1ccc(Cn2ncc3c(N4CCN(c5ccc(C)cc5)CC4)ncnc32)cc1	104	62	93	92	70
COc1ccc2c(c1)c(C(=O)CNc1nc(C)cs1)c(C)n2C	87	81	68	90	71
Cc1cc(C)c(O)c(-c2cc(C(=O)NCc3ccccc3)[nH]n2)c1	85	99	90	110	79
Cc1cc(NC(=O)C2CCCCC2)nc2c1c(=O)oc1ccccc12	.	91	.	.	92
COC(=O)c1ccc(CSc2nc3ccc(S(=O)(=O)N4CCOCC4)cc3[nH]2)cc1	.	93	.	.	85
CN(CC(=O)Nc1nc2ccccc2s1)S(=O)(=O)c1ccc(Br)cc1	84	83	95	91	62
CCOC(=O)C1=C(CSc2nc3ccccc3s2)NC(=O)NC1c1ccc(OC)cc1 (stereo not drawn)	.	5.7*	.	.	21
O=C(NC(NC(=S)Nc1c(Cl)cc(Cl)cc1Cl)C(Cl)(Cl)Cl)OCc1ccccc1 (stereo not drawn)	.	5.9*	.	.	5
Cc1ccc(-c2cc(-c3ccc(Cl)cc3)c(C#N)c(N)n2)o1	58	44	7.1*	71	55
